Consider 8 molecules from PMC4258449 (Nitric oxide : biology and chemistry / official journal of …, 2014).

As a reminder, the half-life is the time in which the quantity being followed falls by half. A word on the viability: it is the share of living cells, or the viability signal relative to a control. In general, IC50 refers to the midpoint of a concentration-inhibition curve.

Data set [1] deals with MDA-MB-231 and MCF-7 cells. To be noted: cited from earlier work.
The conditions of data set [2]: physiological conditions; cited from earlier work.
For a further data set, the system named is MCF-7 cells. The experiment in a line: Clonogenic cell viability assay. Format: cell-based, human. To be noted: MCF-7, 0.5–20 mM, 24 h treatment. The method, boiled down: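 MCF-7 cells in RPMI 1640 with 10% FBS and penicillin/streptomycin at 37 °C, 5% CO2, were seeded at 400,000 per 60-mm dish and grown 48 h. They were exposed in growth medium for 24 h, PBS-washed twice, trypsinized, counted and replated at 100, 1,000 or 10,000 per plate in triplicate. Colonies were crystal-violet stained after 10–12 d and counted. Experiments were repeated at least twice; mean ± SD.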

Data set [3] is classed as physicochemical. Conditions: for half-life: assay buffer: 50 µM DTPA in phosphate-buffered saline; for k (decomposition rate constant): pH 7.4, 37 °C, assay buffer.
The test system of the next data set is MDA-MB-231 cells. The experiment in a line: MTT viability assay, 5 combined with tamoxifen. Format: cell-based, human.
Data set [4] relates to MCF-7 or MDA-MB-231 cells. The data set can be described thus: MTT viability assay. Format: cell-based, human. Conditions: read-out: IC50 (cytotoxicity), 48 h, 10–100 µM. The method, boiled down:
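Breast cancer cells were seeded at 8,000–10,000 per well and grown overnight. They were treated 48 h with test compound (10–100 µM) or ethanol vehicle (<0.1% v/v). MTT (5 mg/mL solution) was added for 1 h at 37 °C, medium was removed, formazan was dissolved in DMSO, and absorbance was read at 550 nm. Growth inhibition was expressed as % of matching control; n ≥ 3, mean ± SD.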
A general note: Tetrazolium assays rely on reduction of a dye to a coloured formazan, in cell work by metabolically active cells.

For data set [5] the following is noted: guinea pig, pH 7.4.
Data set [6] concerns MDA-MB-231 breast cancer cells. The experiment in a line: Intracellular HNO/NO release with DAF-FM-2DA. The format is cell-based, human. To be noted: 10 µM donor, MDA-MB-231 cells loaded with 10 µM DAF-FM-2DA, 37 °C. The method in brief: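 They then received 10 µM donor, given as ionic diazeniumdiolates in 10 mM NaOH or the ester-protected form in ethanol (<0.1%). The rise in fluorescence (ex 485/em 535 nm) was followed over time at 37 °C. n = 2, six replicates per plate; mean ± SD.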

Like-named read-outs stand apart in the source and are kept apart here.

Turning to `[Na+].[Na+].[O-][N+]([O-])=NO` [Angeli’s salt, sodium trioxodinitrate], in data set [1], the “concentration range inhibiting proliferation” value is recorded as “millimolar range”. Moreover, the half-life in data set [2] was ~ 2 min.

As for `[Na+].[O-]N=[N+]([O-])NC1CCCC1` [Compound 1, Sodium 1-(N-cyclopentylamino)diazen-1-ium-1,2-diolate], the “cytotoxicity (clonogenic assay)” value in the data set with MCF-7 cells is “lowest cytotoxicity”. Further, in data set [3] (pH 7.4), the half-life was determined as 3.6 ± 0.08 min. Also, the “k (decomposition rate constant)” value in data set [3] is recorded as 3.2 ± 0.07 × 10^−3 s^−1.

As to `[Na+].[O-]N=[N+]([O-])NC1CCCCC1` [Compound 2, Sodium 1-(N-cyclohexylamino)diazen-1-ium-1,2-diolate], in data set [3] (pH 7.4), the half-life turned out to be 6.1 ± 0.02 min.

With `[Na+].[O-]N=[N+]([O-])NC1CCCCCC1` [Compound 3, Sodium 1-(N-cycloheptylamino)diazen-1-ium-1,2-diolate], in data set [3] (pH 7.4), the half-life was 5.9 ± 0.04 min.

`[Na+].[O-]N=[N+]([O-])NC1CCCCCCC1` [Compound 4, Sodium 1-(N-cyclooctylamino)diazen-1-ium-1,2-diolate] came in with a half-life in data set [3] (pH 7.4) of 5.4 ± 0.07 min. In addition, the “k (decomposition rate constant)” value in data set [3] was 2.1 ± 0.02 × 10^−3 s^−1.

In the case of `CC(=O)OCON=[N+]([O-])NC1CCCC1` [Compound 5, O^2-(Acetoxymethyl) 1-(cyclopentylamino)diazen-1-ium-1,2-diolate], in the data set with MDA-MB-231 cells (5 at 75 µM, 48 h, MB-231 cells), the viability was 75 ± 6%. The IC50 in data set [4] was ~100 µM. Further, the “half-life of decomposition in the presence of serum esterases” value in data set [5] is reported as 5.8 min. Besides, the “decomposition rate constant at pH 9” value in data set [3] (absence of serum, pH 9) was 5.0 × 10^−3 s^−1. For the same molecule, the half-life of decomposition in data set [3] (pH 7.4) is on record as 21 min. Besides, in data set [6], the “DAF-FM fluorescence signal relative to the four ionic compounds” value is listed as ~ 3 fold.

`CC(C)N[N+]([O-])=N[O-].[Na+]` [IPA/NO, sodium 1-(N-isopropylamino)diazen-1-ium-1,2-diolate]: the half-life in data set [2] is on record as 6.7 min.

On to `CC/C(=C(\c1ccccc1)c1ccc(OCCN(C)C)cc1)c1ccccc1` [tamoxifen, Tamoxifen, reference compound], for which the viability at 10 µM in the data set on MDA-MB-231 cells (Homo sapiens, MDA-MB-231, 48 h) was determined as 76 ± 13%.
